Laboratory results reported in ChEMBL document CHEMBL1141948, “Selective and orally bioavailable phenylglycine tissue factor/factor VIIa inhibitors” (Bioorg Med Chem Lett, 2005).

How the values were obtained:
Prothrombin = Prothrombin (Homo sapiens, UniProt P00734); experiment: Binding affinity to thrombin
[1] = Volume of distribution in rat at 6.1 mg/kg; format: ADME, organism-based; parameters: dose 6.1 mg/kg; details: in vivo, read-out: Vdss
In short: (§1)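 Rat pharmacokinetics with intravenous and oral dosing at the stated doses (mg/kg). Half-lives determined for iv and po routes; clearance (ml/min/kg), steady-state volume of distribution (l/kg) and oral bioavailability (%) derived.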

Coagulation factor X [2] = target: T1, Coagulation factor X (Homo sapiens, UniProt P00742); experiment: Binding affinity to FXa
T1 sequence (P00742 41-179 limits assumed): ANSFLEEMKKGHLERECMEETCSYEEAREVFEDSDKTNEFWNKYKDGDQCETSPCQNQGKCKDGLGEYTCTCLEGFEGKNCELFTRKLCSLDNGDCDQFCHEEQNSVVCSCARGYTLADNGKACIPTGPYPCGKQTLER
T1 sequence (P00742 235-488 limits assumed): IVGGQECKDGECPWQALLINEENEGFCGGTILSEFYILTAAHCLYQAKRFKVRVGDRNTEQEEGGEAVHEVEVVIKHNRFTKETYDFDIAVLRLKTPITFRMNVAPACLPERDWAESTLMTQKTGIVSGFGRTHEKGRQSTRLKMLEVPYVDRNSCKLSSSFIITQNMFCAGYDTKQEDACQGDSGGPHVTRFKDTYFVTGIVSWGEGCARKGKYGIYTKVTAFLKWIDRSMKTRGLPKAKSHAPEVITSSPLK

[3] = Oral bioavailability in rat at 6.1 mg/kg; format: ADME, organism-based; details: in vivo; in short: as §1
Trypsin = Trypsin (Homo sapiens, UniProt P07477+P07478+P35030); experiment: Binding affinity to trypsin; format: protein assay
[4] = Clearance in rat at 6.1 mg/kg; format: ADME, organism-based; parameters: dose 6.1 mg/kg; details: in vivo; in short: as §1
[5] = Half life in rat administered with 6.1 mg/kg, iv; format: ADME, organism-based; parameters: dose 6.1 mg/kg, route intravenous; details: in vivo; in short: as §1
[6] = target: Coagulation factor VII/tissue factor (Homo sapiens) (UniProt P08709+P13726); details: Plasma
Homo sapiens = species on record: Homo sapiens; experiment: Ratio of activated partial thromboplastin time against prothrombin time (aPTT/PT); format: functional
Coagulation factor X [7] = target: T1, Coagulation factor X; experiment: Activated partial thromboplastin time; format: functional
In short: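 Human citrated plasma spiked with at least six inhibitor concentrations; intrinsic-pathway clotting started with Actin FS (ellagic acid in soy phosphatides). Clotting time read by turbidity. Concentration doubling control clotting time (EC50) obtained by fitting data to exponential regression.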

[8] = target: Coagulation factor VII/tissue factor (Homo sapiens, UniProt P08709); experiment: Binding affinity to FVIIa/TF; format: protein-complex assay
Coagulation factor VII/tissue factor, sequence (P08709 61-212 limits assumed): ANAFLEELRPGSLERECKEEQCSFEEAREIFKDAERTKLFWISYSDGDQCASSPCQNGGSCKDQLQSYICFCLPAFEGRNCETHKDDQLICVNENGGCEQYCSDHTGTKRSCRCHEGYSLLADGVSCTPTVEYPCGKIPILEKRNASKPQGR
Coagulation factor VII/tissue factor, sequence (P08709 213-466 limits assumed): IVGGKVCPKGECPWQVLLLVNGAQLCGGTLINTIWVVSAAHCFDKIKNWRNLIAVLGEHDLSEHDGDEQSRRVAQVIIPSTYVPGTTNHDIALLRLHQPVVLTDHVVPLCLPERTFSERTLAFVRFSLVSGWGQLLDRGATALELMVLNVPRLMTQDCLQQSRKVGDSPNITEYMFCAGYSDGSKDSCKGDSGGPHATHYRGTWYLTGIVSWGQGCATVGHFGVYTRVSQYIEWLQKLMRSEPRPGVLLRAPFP
Coagulation factor VII/tissue factor, sequence (P13726 33-295 partner limits assumed): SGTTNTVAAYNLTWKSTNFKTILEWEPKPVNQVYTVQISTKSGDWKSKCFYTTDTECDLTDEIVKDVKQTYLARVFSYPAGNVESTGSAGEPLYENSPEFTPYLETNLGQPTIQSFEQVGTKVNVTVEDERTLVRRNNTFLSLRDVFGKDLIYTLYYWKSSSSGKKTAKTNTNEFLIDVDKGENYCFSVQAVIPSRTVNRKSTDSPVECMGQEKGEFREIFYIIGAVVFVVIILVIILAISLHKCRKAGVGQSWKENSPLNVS

[9] = Half life in rat administered with 10.3 mg/kg, po; format: ADME, organism-based; parameters: dose 10.3 mg/kg, route oral; details: in vivo
[10] = Oral bioavailability in rat at 10.3 mg/kg; format: ADME, organism-based; details: in vivo
[11] = Oral bioavailability in rat at 10 mg/kg; format: ADME, organism-based; details: in vivo; in short: as §1
[12] = Half life in rat administered with 10 mg/kg, po; format: ADME, organism-based; parameters: dose 10 mg/kg, route oral; details: in vivo; in short: as §1
[13] = Half life in rat administered with 10 mg/kg, iv; format: ADME, organism-based; parameters: dose 10 mg/kg, route intravenous; details: in vivo; in short: as §1
[14] = Half life in rat administered with 3 mg/kg, iv; format: ADME, organism-based; parameters: dose 3 mg/kg, route intravenous; details: in vivo; in short: as §1
[15] = Clearance in rat at 3 mg/kg; format: ADME, organism-based; parameters: dose 3 mg/kg; details: in vivo; in short: as §1
[16] = Volume of distribution in rat at 3 mg/kg; format: ADME, organism-based; parameters: dose 3 mg/kg; details: in vivo, read-out: Vdss; in short: as §1

| SMILES | Ki (Prothrombin) [nM] | Ki (Coagulation factor X [2]) [nM] | Ki (Trypsin) [nM] | 2PT [6] [µM] | Ratio (Homo sapiens) | 2aPTT (Coagulation factor X [7]) [µM] | Ki [8] [nM] | also measured |
| --- | --- | --- | --- | --- | --- | --- | --- | --- |
| CCOc1cc(OCC)cc(C(Nc2ccc(C(=N)N)cc2)C(=O)O)c1 (stereo unspecified) | > 35000 | 5600 | 16900 |  |  |  |  | Vd [1]: 0.3 L/kg; bioavailability [3]: 2%; clearance [4]: 2.6 mL/min/kg; half-life [5]: 2.9 h |
| CCOc1cc(OC2CCN(S(C)(=O)=O)CC2)cc(C(Nc2ccc(C(=N)N)cc2)C(=O)O)c1 (stereo unspecified) | > 3500 | 4400 | 3500 | 4.8 | 5.6 | 26.9 | 180 |  |
| CCOc1cc(OCC)cc(C(Nc2ccc(C(=N)NO)cc2)C(=O)O)c1 (stereo unspecified) |  |  |  |  |  |  |  | half-life [9]: 5 h; bioavailability [10]: 30% |
| C#Cc1cc(OC2CCOCC2)cc(C(Nc2ccc(C(=N)N)cc2)C(=O)O)c1 (stereo unspecified) | 4700 | 2900 | 1900 | 3.4 | 4.2 | 14.3 | 38 |  |
| CCOC(=O)C(Nc1ccc(C(=N)NO)cc1)c1cc(OCC)cc(OCC)c1 (stereo unspecified) |  |  |  |  |  |  |  | bioavailability [11]: 100%; half-life [12]: 4.8 h; half-life [13]: 3.5 h |
| CCOc1cc(OC2CCN(C)CC2)cc(C(Nc2ccc(C(=N)N)cc2)C(=O)O)c1 (stereo unspecified) | 9900 | 1600 | 8600 |  |  | 22.3 |  |  |
| C#Cc1cc(O[C@H]2CCOC2)cc(C(Nc2ccc(C(=N)N)cc2)C(=O)O)c1 (stereo partly specified) | 9500 | 2600 | 5400 | 4.3 | 3 | 12.9 | 65 |  |
| CCOc1cc(O[C@H]2CCOC2)cc([C@@H](Nc2ccc(C(=N)N)cc2)C(=O)O)c1 | 4600 | 1500 | 4500 |  |  | 10.3 |  |  |
| C#Cc1cc(O[C@@H]2CCOC2)cc(C(Nc2ccc(C(=N)N)cc2)C(=O)O)c1 (stereo partly specified) | 8800 | 15300 | 6600 | 9.1 | 3.7 | 34 | 129 |  |
| C=Cc1cc(OC2CCOCC2)cc(C(Nc2ccc(C(=N)N)cc2)C(=O)O)c1 (stereo unspecified) | 2900 | 13300 | 8700 | 5.9 | 4 | 23.7 | 69 |  |
| CCOc1cc(-c2cccnc2)cc(C(Nc2ccc(C(=N)N)cc2)C(=O)O)c1 (stereo unspecified) | 10200 | 2200 | 8000 | 11.8 | 4.9 | 57.6 | 510 |  |
| CCOc1cc(-c2ccccc2)cc(C(Nc2ccc(C(=N)N)cc2)C(=O)O)c1 (stereo unspecified) | 7300 | 1400 | > 68000 | 35.6 | 2 | 69.9 | 130 |  |
| CCc1cc(OC2CCOCC2)cc(C(Nc2ccc(C(=N)N)cc2)C(=O)O)c1 (stereo unspecified) | 1600 | > 7500 | 4800 |  |  | 15.6 |  |  |
| COc1cc(C(Nc2ccc(C(=N)N)cc2)C(=O)O)ccc1OCc1ccccc1 (stereo unspecified) | 74 | 730 | 310 | 11.9 |  |  | 61 |  |
| CCOc1cc(C(Nc2ccc(C(=N)N)cc2)C(=O)O)ccc1OCc1ccccc1 (stereo unspecified) | 85 | 790 | 1000 | 8.8 |  |  | 28 |  |
| CCOC(=O)C(Nc1ccc(C(=N)NO)cc1)c1cc(OCC)cc(O[C@H]2CCOC2)c1 (stereo partly specified) |  |  |  |  |  |  |  | bioavailability [11]: 15%; half-life [12]: 4.1 h; half-life [13]: 0.9 h |
| CCOc1cc(O[C@@H]2CCOC2)cc(C(Nc2ccc(C(=N)N)cc2)C(=O)O)c1 (stereo partly specified) | 11300 | 9100 | 9900 |  |  | 51.7 |  |  |
| CCOc1cc(O[C@H]2CCOC2)cc(C(Nc2ccc(C(=N)N)cc2)C(=O)O)c1 (stereo partly specified) | 8600 | 2300 | 7300 |  |  | 17.2 |  | half-life [14]: 1.4 h; clearance [15]: 5.7 mL/min/kg; Vd [16]: 0.5 L/kg |
| CCOc1cc(OC2CCOCC2)cc(C(Nc2ccc(C(=N)N)cc2)C(=O)O)c1 (stereo unspecified) | > 6600 | 2900 | 7000 | 4.8 | 4.1 | 19.8 | 140 |  |
| CCOc1cc(O[C@H]2CC[C@H](O)CC2)cc(C(Nc2ccc(C(=N)N)cc2)C(=O)O)c1 (stereo partly specified) | 5500 | 12200 | 4000 | 5.4 | 5.4 | 29.4 | 110 |  |
